The source of these data is ChEMBL document CHEMBL1143180, “Imidazolyl benzimidazoles and imidazo[4,5-b]pyridines as potent p38alpha MAP kinase inhibitors with excellent in vivo antiinflammatory properties” (Bioorg Med Chem Lett, 2008).

Series [1] deals with Mitogen-activated protein kinase 14 (Homo sapiens, UniProt Q16539). Description: Inhibition of human recombinant p38alpha.
For the next series, the system named is Macrophage. Description: Inhibition of LPS-stimulated TNFalpha production in mouse peritoneal macrophages. It counts as functional, cell-based. The gist of the method: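 Murine peritoneal macrophages stimulated with LPS while exposed to test compound; TNFα release measured as functional read-out. Cell assay minimum significant ratio 2.8.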
Series [2] concerns the target Mitogen-activated protein kinase 14 (Mus musculus, UniProt P47811). In words: Inhibition of mouse p38alpha in anisomycin-stimulated RAW 264.7 cells by ELISA. The format is cell-based. Put shortly: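 Cell-based ELISA: RAW 264.7 cells pretreated with compound, then stimulated with anisomycin; p38α activity detected by antibody to phospho-MAPKAPK-2 (Thr334), a residue phosphorylated specifically by p38α. Minimum significant ratio 2.8.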
A general note: An ELISA detects its analyte on a solid surface through an enzyme-linked reagent.

The test system of the next series is Mus musculus. In words: Inhibition of LPS-stimulated TNFalpha production in po dosed BALB/c mouse. It counts as functional.
Series [3] deals with Rattus norvegicus. In words: Antiinflammatory activity against collagen-induced arthritis rat model assessed as inhibition of paw swelling administered orally twice daily for 14 days. The format is functional. The gist of the method:
(§1)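 Rat collagen-induced arthritis, 14-day chronic model; activity scored by paw swelling and by histopathology (bone erosion, cartilage destruction); TMED50 derived from dose response.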

For series [4], the system named is Rattus norvegicus. In words: Antiinflammatory activity against collagen-induced arthritis rat model assessed as effect on histopathology scores administered orally twice daily for 14 days. The format is functional. Put shortly: as §1
Series [5] can be described thus: AUC (0 to infinity) in rat at 10 mg/kg, po. The conditions noted are these: plasma. The format is ADME, organism-based. Details: time infinity, dose 10 mg/kg, route oral. Put shortly: (§2)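 Rats dosed orally at 10 mg/kg; plasma exposure reported as AUC0-inf and terminal half-life.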
Series [6] can be described thus: Half life in rat at 10 mg/kg, po. The conditions noted are these: in vivo. More on the design: dose 10 mg/kg, route oral. It counts as ADME, organism-based. Put shortly: as §2

Sequence of Mitogen-activated protein kinase 14 (Mus musculus, UniProt P47811) (P47811 whole entry): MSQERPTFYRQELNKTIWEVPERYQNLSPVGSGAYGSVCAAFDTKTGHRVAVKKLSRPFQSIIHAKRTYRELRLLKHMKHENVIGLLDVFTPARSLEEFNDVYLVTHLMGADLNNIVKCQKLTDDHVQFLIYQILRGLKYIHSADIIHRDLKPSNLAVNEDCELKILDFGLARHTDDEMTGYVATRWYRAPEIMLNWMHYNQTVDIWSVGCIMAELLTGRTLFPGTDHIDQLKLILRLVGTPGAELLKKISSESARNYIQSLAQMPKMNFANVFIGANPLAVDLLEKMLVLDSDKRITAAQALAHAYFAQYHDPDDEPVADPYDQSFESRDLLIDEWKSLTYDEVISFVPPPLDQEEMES
Sequence of Mitogen-activated protein kinase 14 (Homo sapiens, UniProt Q16539) (Q16539 whole entry): as the sequence (P47811 whole entry) above, with H48L, A263T counted along it

In general, IC50 refers to the midpoint of a concentration-inhibition curve. `CC(C)Cn1cnc2ccc(-c3[nH]c(-c4c(F)cccc4F)nc3-c3ccccc3)cc21`: the half-maximal inhibitory concentration (IC50) was 16.2 nM in series [1] and 51.9 nM with Macrophage.

Regarding `Fc1cccc(F)c1-c1nc(-c2ccccc2)c(-c2ccc3nc[nH]c3c2)[nH]1`, the concentration for half-maximal inhibition (IC50) in series [1] came out at 88.4 nM; in the series with Macrophage, 419 nM; in series [2] it was 766 nM.

With `CC(C)S(=O)(=O)n1c(N(C)Cc2ccccc2)nc2ccc(-c3[nH]c(-c4c(F)cccc4F)nc3-c3ccccc3)cc21`, the IC50 in series [1] turned out to be 2490 nM; with Macrophage, 234 nM.

Take `CCNc1nc2ccc(-c3[nH]c(-c4c(F)cccc4F)nc3-c3ccccc3)cc2[nH]1`: the IC50 in series [1] was 56.4 nM; in the series on Macrophage it was 493 nM.

Take `CC(C)S(=O)(=O)n1c(N)nc2ccc(-c3[nH]c(-c4c(F)cccc4F)nc3-c3ccccc3)nc21`: the results for the IC50 (in series [1]; in the series on Macrophage; in series [2]) were 3.5 nM, 3.7 nM and 298 nM, respectively.

Regarding `Nc1nc2ccc(-c3[nH]c(-c4c(F)cccc4F)nc3-c3ccccc3)cc2[nH]1`, the IC50 is 131 nM in series [1] and 1330 nM in the series with Macrophage.

Regarding `CC(C)Cn1c(N)nc2ccc(-c3[nH]c(-c4c(F)cccc4F)nc3-c3ccccc3)cc21`, the 50% inhibitory concentration (IC50) stood at 9.9 nM in series [1], 47.5 nM in the series on Macrophage and 78.3 nM in series [2].

By AUC(0-inf) is commonly meant the area under the concentration-time curve extrapolated to infinity. Read a low AUC(0-inf) as less exposure. By half-life is commonly meant the time in which the quantity being followed falls by half. The low end stands for rapid decline, the high end for slow decline. As for `CC(C)S(=O)(=O)n1c(N)nc2ccc(-c3[nH]c(C(C)(C)C)nc3-c3ccc(F)cc3F)cc21`, the IC50 with Macrophage came to 6.2 nM; in series [2], 26.2 nM. The TMED50 in the series on Mus musculus is 2.2 mg/kg; in the series on Rattus norvegicus [3] it was 1.5 mg/kg; in the series with Rattus norvegicus [4], 8.1 mg/kg. The AUC(0-inf) in series [5] came out at 14.6 µM·h. In addition, the half-life in series [6] was 8 h.

As to `CC(C)S(=O)(=O)n1c(N)nc2ccc(-c3[nH]c(-c4ccc(Cl)cc4)nc3-c3ccccc3)cc21`, the IC50 stood at 34.7 nM in series [1], 71 nM in the series on Macrophage and 376 nM in series [2].

As to `CCNc1nc2ccc(-c3[nH]c(-c4c(F)cccc4F)nc3-c3ccccc3)cc2n1S(=O)(=O)C(C)C`, the IC50 came out at 156 nM in series [1] and 527 nM in the series with Macrophage.

Regarding `CC(C)S(=O)(=O)n1c(N)nc2ccc(-c3[nH]c(-c4c(F)cccc4F)nc3-c3ccccc3)cc21`, the figures for the IC50 (with Macrophage; in series [2]) were 10.3 nM and 45.7 nM, respectively. For the same compound, the TMED50 with Mus musculus is 5.2 mg/kg; in the series on Rattus norvegicus [3], more than 30 mg/kg; with Rattus norvegicus [4] it was more than 30 mg/kg. This compound also had an AUC(0-inf) in series [5] of 5.5 µM·h. Besides, in series [6], the half-life was 5 h.

Consider `CC(C)S(=O)(=O)n1c(N)nc2ccc(-c3nc(-c4ccccc4C(F)(F)F)[nH]c3-c3ccccc3)cc21`, for which the results for the 50% inhibitory concentration (IC50) (in series [1]; with Macrophage; in series [2]) were 26.1 nM, 33.1 nM and 284 nM, respectively.

With `CC(C)S(=O)(=O)n1c(N)nc2ccc(-c3[nH]c(-c4c(Cl)cccc4C(F)(F)F)nc3-c3ccccc3)cc21`, the values for the half-maximal inhibitory concentration (IC50) (in series [1]; in the series on Macrophage; in series [2]) were 8.5 nM, 1.9 nM and 398 nM, respectively.

As for `Nc1nc2ccc(-c3[nH]c(-c4c(F)cccc4F)nc3-c3ccccc3)cc2n1-c1ccccc1`, in series [1], the IC50 was determined as 158 nM.

For `Cc1nc(-c2ccc(F)cc2F)c(-c2ccc3nc(N)n(S(=O)(=O)C(C)C)c3c2)[nH]1`, the results for the IC50 (in series [1]; in the series on Macrophage; in series [2]) were 8.8 nM, 46.5 nM and 59.7 nM, respectively.

Turning to `CC(C)S(=O)(=O)n1c(N)nc2ccc(-c3nc(-c4c(Cl)cccc4Cl)[nH]c3-c3ccccc3)cc21`, the IC50 was 2.6 nM in the series with Macrophage and 38.9 nM in series [2].

With `Cc1nc2ccc(-c3[nH]c(-c4c(F)cccc4F)nc3-c3ccccc3)cc2n1CC(C)C`, the IC50 in series [1] was 11.2 nM; with Macrophage, 338 nM.

Turning to `CC(C)Cn1cnc2ccc(-c3[nH]c(-c4c(F)cccc4F)nc3-c3ccccc3)nc21`, the half-inhibitory concentration (IC50) in series [1] is 4.5 nM; with Macrophage it was 26.7 nM; in series [2], 69.7 nM.

Consider `CC(C)(C)Cn1c(N)nc2ccc(-c3[nH]c(-c4c(F)cccc4F)nc3-c3ccccc3)nc21`, for which the IC50 in series [1] was 6.4 nM; in the series on Macrophage, less than 9 nM.

Regarding `CC(C)S(=O)(=O)n1c(N)nc2ccc(-c3[nH]cnc3-c3ccccc3)cc21`, the half-inhibitory concentration (IC50) came out at 31.8 nM with Macrophage and 195 nM in series [2].

`Cc1nc(-c2ccc(F)cc2)c(-c2ccc3nc(N)n(S(=O)(=O)C(C)C)c3c2)[nH]1`: the half-maximal inhibitory concentration (IC50) is 7.1 nM in series [1], 104 nM with Macrophage and 225 nM in series [2].

As to `CC(C)S(=O)(=O)n1c(N)nc2ccc(-c3[nH]c(-c4ccncc4)nc3-c3ccccc3)cc21`, the IC50 turned out to be 6.1 nM in series [1], 14.1 nM in the series on Macrophage and 62.3 nM in series [2].

`CC(C)S(=O)(=O)n1c(N)nc2ccc(-c3nc(-c4c(Cl)cccc4Cl)[nH]c3-c3ccc(F)cc3)cc21`: the concentration for half-maximal inhibition (IC50) worked out at 6.7 nM in series [1], 5.3 nM with Macrophage and 27.5 nM in series [2].

In the case of `CC(C)Cn1cnc2ccc(-c3[nH]c(-c4c(Cl)cccc4Cl)nc3-c3ccccc3)nc21.CS(=O)(=O)O`, the half-inhibitory concentration (IC50) in series [1] was determined as 3.7 nM; in the series on Macrophage, 1.7 nM; in series [2], 64.7 nM. Besides, the TMED50 in the series on Mus musculus is less than 2.5 mg/kg; in the series with Rattus norvegicus [3], 15 mg/kg; in the series with Rattus norvegicus [4] it was more than 30 mg/kg. In series [5], this compound came in with a total exposure AUC(0-inf) of 29.9 µM·h. Moreover, in series [6], the half-life was 4 h.

`CC(C)S(=O)(=O)n1c(N)nc2ccc(-c3[nH]c(-c4c(F)cccc4Cl)nc3-c3ccccc3)cc21`: the IC50 worked out at 14.5 nM in series [1], 11.2 nM in the series with Macrophage and 74.5 nM in series [2].

As for `CC(C)(C)Cn1cnc2ccc(-c3[nH]c(C(C)(C)C)nc3-c3ccc(F)cc3F)nc21`, the half-inhibitory concentration (IC50) stood at 24.1 nM in the series with Macrophage and 20.7 nM in series [2].

Take `Cc1nc(-c2ccccc2)c(-c2ccc3nc(N)n(S(=O)(=O)C(C)C)c3c2)[nH]1`: the results for the IC50 (in series [1]; with Macrophage) were 20.4 nM and 186 nM, respectively.

Consider `CC(C)Cn1c(N)nc2ccc(-c3[nH]c(-c4c(F)cccc4F)nc3-c3ccccc3)nc21`, for which the results for the IC50 (in series [1]; with Macrophage; in series [2]) were 2.5 nM, 1.3 nM and 35 nM, respectively.

For `CC(C)(C)Cn1c(N)nc2ccc(-c3[nH]c(-c4c(F)cccc4F)nc3-c3ccccc3)cc21`, the IC50 in series [1] was determined as 6 nM; with Macrophage, 3.5 nM; in series [2], 126 nM.
